Values after ≈ are worked out from the molar mass of the structure shown.
How the values were obtained:
Plasmodium falciparum [1] = test: In vitro inhibitory activity against Plasmodium falciparum (sierra leone clone); type: functional, organism-based
Plasmodium berghei [2] = test: Blood schizonticidal activity against Plasmodium berghei N; type: functional
How it was run: (§1)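 Mice infected with parasitised donor blood of drug-sensitive or drug-resistant lines were given a single subcutaneous dose daily on 4 consecutive days, starting 3 h post-infection, across a dose range. Compounds were dissolved in water or sonicated into 0.1% Tween 80. Parasitaemia was read from thin blood films 1 day after treatment ended and compared with sham-treated controls. ED50/ED90 came from log dose/probit plots, with a resistance index at the ED90 level.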

Plasmodium berghei [3] = test: Blood schizonticidal activity against Plasmodium berghei B; type: functional; how it was run: as §1
Plasmodium berghei [4] = test: Blood schizonticidal activity against Plasmodium berghei MEN; type: functional; how it was run: as §1
Plasmodium berghei [5] = test: Blood schizonticidal activity against Plasmodium berghei NS; type: functional; how it was run: as §1
Plasmodium berghei [6] = test: Blood schizonticidal activity against Plasmodium berghei 1100; type: functional; how it was run: as §1
Plasmodium falciparum [7] = test: Inhibitory concentration against Plasmodium falciparum W2 Indochina; type: functional, organism-based
How it was run: (§2)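 Micromanipulation-derived P. falciparum clones were tested by semiautomated microdilution at 0.5% parasitemia and 1.5% hematocrit. Drugs were dissolved in DMSO and diluted in medium with 10% plasma, giving serial dilutions over a 64-fold range. Plates were held at 37 °C under 5% O2/5% CO2/90% N2 for 24 h, then pulsed with tritiated hypoxanthine for 18–20 h. Uptake was counted by scintillation, and IC50 was obtained by nonlinear regression.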

Plasmodium berghei [8] = test: Blood schizonticidal activity against Plasmodium berghei N/HAL; type: functional; how it was run: as §1
Plasmodium berghei [9] = test: Blood schizonticidal activity against Plasmodium berghei NPN; type: functional; how it was run: as §1
Plasmodium berghei [10] = test: Blood schizonticidal activity against Plasmodium berghei QS; type: functional; how it was run: as §1
Plasmodium berghei [11] = test: Blood schizonticidal activity against Plasmodium berghei ORA; type: functional; how it was run: as §1
Plasmodium berghei [12] = test: Blood schizonticidal activity against Plasmodium berghei N/1100; type: functional; how it was run: as §1
Plasmodium berghei [13] = test: Blood schizonticidal activity against Plasmodium berghei ART; type: functional; how it was run: as §1
Plasmodium berghei [14] = test: Blood schizonticidal activity against Plasmodium berghei PYR; type: functional; how it was run: as §1
Plasmodium berghei [15] = test: Blood schizonticidal activity against Plasmodium berghei RC; type: functional; how it was run: as §1
Plasmodium berghei [16] = test: Blood schizonticidal activity against Plasmodium berghei P; type: functional; how it was run: as §1
Plasmodium falciparum [17] = test: Inhibitory concentration against Plasmodium falciparum D6 (Sierra Leone); type: functional, organism-based; how it was run: as §2

SMILES	IC50 (Plasmodium falciparum [1])	ED90 (Plasmodium berghei [2])	I 90 (Plasmodium berghei [2])	ED90 (Plasmodium berghei [3])	I 90 (Plasmodium berghei [3])	ED90 (Plasmodium berghei [4])	I 90 (Plasmodium berghei [4])	ED90 (Plasmodium berghei [5])	I 90 (Plasmodium berghei [5])	ED90 (Plasmodium berghei [6])	IC50 (Plasmodium falciparum [7])	ED90 (Plasmodium berghei [8])	I 90 (Plasmodium berghei [8])	ED90 (Plasmodium berghei [9])	I 90 (Plasmodium berghei [9])	ED90 (Plasmodium berghei [10])	I 90 (Plasmodium berghei [10])	ED90 (Plasmodium berghei [11])	I 90 (Plasmodium berghei [11])	IC50 (Plasmodium falciparum [17])	other results
C[C@@H]1CC[C@H]2[C@@H](C)C(=O)O[C@@H]3O[C@@]4(C)CC[C@@H]1[C@]32OO4 [ARTEMISININ]	2.97 ng/mL (≈ 0.0105 µM)	2.3	1	8.2	2	6.2	1.5	10	2.4	17	6.41 nM	31	13.5	90	21.4	24	10.4	7.5	1.8	10.5 nM	I 90 (Plasmodium berghei [12]): 4; ED90 (Plasmodium berghei [13]): 49; I 90 (Plasmodium berghei [13]): 21.3; ED90 (Plasmodium berghei [14]): 4.8; I 90 (Plasmodium berghei [14]): 1.1; ED90 (Plasmodium berghei [15]): 630; I 90 (Plasmodium berghei [15]): 150; ED90 (Plasmodium berghei [16]): 12; I 90 (Plasmodium berghei [16]): 2.9
C[C@@H]1CC[C@H]2[C@@H](C)C(=O)O[C@@H]3O[C@@]4(C)CC[C@@H]1[C@]32O4 [DEOXYARTEMISININ]	–	–	–	–	–	–	–	–	–	–	–	–	–	–	–	–	–	–	–	2860 nM	–
CO[C@H]1O[C@@H]2O[C@@]3(C)CC[C@H]4[C@H](C)CC[C@@H]([C@H]1C)[C@@]24OO3 [ARTEMETHER]	–	–	–	–	–	–	–	–	–	–	3.34 nM	–	–	–	–	–	–	–	–	4.49 nM	–
C[C@H]1[C@@H](O)O[C@@H]2O[C@@]3(C)CC[C@H]4[C@H](C)CC[C@@H]1[C@@]24OO3 [ARTENIMOL]	0.52 ng/mL (≈ 0.00183 µM)	–	–	–	–	–	–	–	–	–	1.79 nM	–	–	–	–	–	–	–	–	1.83 nM	–
CCO[C@@H]1O[C@@H]2OC3(C)CC[C@H]4[C@H](C)CC[C@@H]([C@H]1C)[C@@]24OO3 (single isomer, unassigned) [ALPHA-ARTEETHER]	–	1.3	1	2.9	2.4	1.7	1.4	1.5	1.3	4.1	3.07 nM	9.5	7.3	3.5	2.9	13.8	10.6	0.8	0.7	4.18 nM	I 90 (Plasmodium berghei [12]): 3.4; ED90 (Plasmodium berghei [13]): 29; I 90 (Plasmodium berghei [13]): 22.3; ED90 (Plasmodium berghei [14]): 1.3; I 90 (Plasmodium berghei [14]): 1.1; ED90 (Plasmodium berghei [15]): 16.5; I 90 (Plasmodium berghei [15]): 13.8; ED90 (Plasmodium berghei [16]): 2.5; I 90 (Plasmodium berghei [16]): 2.1
C[C@H]1[C@H](OC(=O)CCC(=O)O)O[C@@H]2O[C@@]3(C)CC[C@H]4[C@H](C)CC[C@@H]1[C@@]24OO3 [SODIUM ARESUNATE]	–	–	–	–	–	–	–	–	–	–	1.66 nM	–	–	–	–	–	–	–	–	2.18 nM	–
OC(c1cc(C(F)(F)F)nc2c(C(F)(F)F)cccc12)C1CCCCN1 (stereo not given) [MEFLOQUINE]	–	–	–	–	–	–	–	–	–	–	5.75 nM	–	–	–	–	–	–	–	–	33.4 nM	–
C[C@H]1[C@@H](O)O[C@@H]2OC3(C)CC[C@H]4[C@H](C)CC[C@@H]1[C@@]24O3 (single isomer, unassigned)	136 ng/mL (≈ 0.505 µM)	–	–	–	–	–	–	–	–	–	–	–	–	–	–	–	–	–	–	506 nM	–
CCO[C@H]1O[C@@H]2OC3(C)CC[C@H]4[C@H](C)CC[C@@H]([C@H]1C)[C@@]24O3 (single isomer, unassigned)	172 ng/mL (≈ 0.579 µM)	–	–	–	–	–	–	–	–	–	–	–	–	–	–	–	–	–	–	580 nM	–
CCO[C@H]1O[C@@H]2O[C@@]3(C)CC[C@H]4[C@H](C)CC[C@@H]([C@H]1C)[C@@]24OO3 [ARTEMOTIL]	1.27 ng/mL (≈ 0.00407 µM)	0.5	1	0.9	0.8	2.2	2	2.2	2	4.2	2.94 nM	2.1	4.2	2.5	2.3	1.4	2.8	0.8	0.7	4.07 nM	I 90 (Plasmodium berghei [12]): 3.8; ED90 (Plasmodium berghei [13]): 2.3; I 90 (Plasmodium berghei [13]): 4.6; ED90 (Plasmodium berghei [14]): 0.8; I 90 (Plasmodium berghei [14]): 0.7; ED90 (Plasmodium berghei [15]): 8.2; I 90 (Plasmodium berghei [15]): 7.5; ED90 (Plasmodium berghei [16]): 0.8; I 90 (Plasmodium berghei [16]): 0.7

Reference: ChEMBL document CHEMBL1124063, “Arteether, a new antimalarial drug: synthesis and antimalarial properties” (J Med Chem, 1988)
